Screens as filed in PubChem.
ADAM10 inh: human ADAM10 inhibitors, primary screen, biochemical, QFRET, HTS; Disintegrin and metalloproteinase domain-containing protein 10 (Homo sapiens), O14672; recombinant ADAM10, EDANS/DABCYL FRET peptide cleavage, 3 h; inhibition, % at 7 µM; hit rate 0.62% among 370,000; AID 720582, 2013;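 active means inhibition above a per-campaign cutoff equal to the mean of compounds falling between control-based bounds plus 3 SD, cut at about 20% in these data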;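 further: 0% = DMSO wells while the 100% control is not disclosed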
ADAM17 inh: ADAM17 inhibitors, primary screen, biochemical, QFRET; hit rate 0.83% among 370,000; Disintegrin and metalloproteinase domain-containing protein 17 (Homo sapiens), P78536; inhibition, % at 6.95 µM; recombinant ADAM17, EDANS/DABCYL FRET peptide cleavage;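 active means inhibition above the mean of compounds lying between control limits plus 3 SD, set per campaign, cut at about 8.5% in these data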;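 further: 0% = DMSO-only wells as the low control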
Target sequence (P78536 215-824 limits assumed): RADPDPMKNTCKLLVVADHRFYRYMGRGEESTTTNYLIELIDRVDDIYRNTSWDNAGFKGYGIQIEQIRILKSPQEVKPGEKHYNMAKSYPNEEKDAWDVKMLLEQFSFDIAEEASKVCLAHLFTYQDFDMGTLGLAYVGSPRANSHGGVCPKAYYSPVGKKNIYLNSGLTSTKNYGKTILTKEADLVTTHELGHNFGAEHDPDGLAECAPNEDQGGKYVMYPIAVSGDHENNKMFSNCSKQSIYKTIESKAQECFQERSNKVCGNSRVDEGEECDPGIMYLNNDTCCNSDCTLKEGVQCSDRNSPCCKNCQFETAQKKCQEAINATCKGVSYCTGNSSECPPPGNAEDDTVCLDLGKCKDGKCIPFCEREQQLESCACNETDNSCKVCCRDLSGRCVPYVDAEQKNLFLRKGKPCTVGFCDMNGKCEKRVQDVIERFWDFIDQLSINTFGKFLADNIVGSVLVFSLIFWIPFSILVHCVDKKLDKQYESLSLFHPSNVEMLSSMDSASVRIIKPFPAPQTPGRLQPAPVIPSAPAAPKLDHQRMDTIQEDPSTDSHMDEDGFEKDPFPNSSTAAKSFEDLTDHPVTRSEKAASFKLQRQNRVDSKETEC
Tn7 DDE FP: inhibitors of Tn7 peptide binding to fibrin DD(E), primary screen, biochemical, fluorescence polarization, human fibrin, Tn7 probe; hit rate 0.13% among 370,000; inhibition, % at 8.3 µM; AID 720508, 2013; Fibrinogen beta chain (Homo sapiens), P02675; FP displacement of FITC-Tn7 peptide from fibrin DD(E); 0% = median of compound wells per plate;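 active means inhibition above the mean of compounds falling within the control limits plus 3 SD of them, cut at about 14% in these data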;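 further: 0% = plate median of compound wells and 100% = 10 µM Aha-Tn7 peptide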
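Also added: labelled Tn7 tracer, 0.1 µM; Assay system: human fibrin DD(E) protein; Amount: 2 µM fibrin DD(E); Schedule: 10 min compound pre-incubation, 3 h probe incubation at room temperature; Repeats: one replicate per compound; Read-out basis: percent inhibition; Measured by: fluorescence polarization of the labelled Tn7 tracer.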
MT1-MMP act inh: blockers of MT1-MMP proenzyme processing, primary screen, HT1080 RFP-PRO-GFP cells, GFP/RFP fluorescence; Matrix metalloproteinase-14 (Homo sapiens), P50281; GFP/RFP ratio fluorescence, overnight; percent of plate control window, DMSO zero; GFP/RFP ratio change, % at 20 µM; hit rate 0.061% among 360,000;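 active means GFP/RFP ratio change of at least 30% with cell ATP level not reduced by more than half and red fluorescence within 50% of control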
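Material: RFP-PRO-GFP reporter HT1080 cells. Dosing: single-point 20 µM compound, 1% DMSO. Controls: DMSO and RFP-L50D-GFP cell wells. Timing: cells overnight before dosing, compound overnight, 37 °C, 5% CO2. Measure: GFP/RFP fluorescence ratio.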
Tn6 DDE FP: inhibitors of Tn6 peptide binding to fibrin DD(E), primary screen, biochemical, fluorescence polarization, human fibrin, Tn6 probe; inhibition, % at 8.3 µM; AID 720509, 2013; hit rate 0.21% among 370,000; Fibrin DD(E) TRITC-Tn6 fluorescence polarization displacement;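 active means inhibition above a per-campaign cutoff: mean of compounds within control limits plus 3 SD, cut at about 15% in these data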;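 further: 0% = median of all compound wells on the plate and 100% = blocking peptide control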
Tn6 DDE ctr: counter-screen for inhibitors of Tn6 peptide binding to fibrin DD(E). shares compounds with Tn6 DDE FP. TRITC-Tn6 fluorescence polarization displacement; 0% = median of compound wells, not DMSO. inhibition, % at 8.3 µM. hit rate 2% among 680. AID 720621;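 active means inhibition above the mean of test compounds lying between the control limits plus 3 SD of those, cut at about 14% in these data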;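 further: 0% = median of compound wells and 100% = wells with Aha-Tn7 blocking peptide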
Tn6 DDE conf: inhibitors of Tn6 peptide binding to fibrin DD(E), confirmation, biochemical, fluorescence polarization, human fibrin, Tn6 probe; shares compounds with Tn6 DDE FP; FP displacement of TRITC-Tn6 peptide from DD(E); 0% = per-plate median of test wells; inhibition, % at 8.3 µM; hit rate 10% among 680; AID 720631, 2013;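 active means inhibition above the mean of compounds lying within the control limits plus 3 SD, cut at about 16% in these data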;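 further: 100% = high control wells holding a competing inhibitor peptide at 10 µM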
* = called active by the depositor; i = inactive; · = not tested or not shown. The list is not random: actives were taken first. Their share in the collection is about 1.6%.

SMILES	ADAM10 inh	ADAM17 inh	Tn7 DDE FP	MT1-MMP act inh	Tn6 DDE FP	Tn6 DDE ctr	Tn6 DDE conf
CC1CCC/C(=C\Nc2ccc(O)cc2)C1=O (configuration not stated)	-7.6	-9.3	3.7	16.0	17.1*	-6.9	-9.6
Cc1ccc(S(=O)(=O)N2c3ccccc3C[C@H]2CCC(=O)c2ccccc2)cc1	-0.6	-0.2	4.8	·	2.2	·	·
Cc1cc(C(=O)Nc2ccc(S(=O)(=O)N3CCCC3)cc2)cs1	2.9	-2.9	0.8	1.0	16.3*	-5.5	-10.8
NS(=O)(=O)c1ccc(NC(=O)COC(=O)/C(=C/c2cccs2)c2cccs2)cc1	5.7	3.1	-3.0	0.9	18.8*	0.5	0.7
C/C=C/C(=O)N1CC2(CC(c3cccc(NC(=O)/C(C)=C/C)c3)=NO2)C[C@H]1C(N)=O (some centres not stated)	-2.1	1.9	10.2	-1.6	16.9*	-0.7	2.5
COc1ccc2c(c1OC)C(=O)OC2	-28.3	-6.7	1.7	2.6	-8.4	·	·
COc1cccc(NC(=O)c2cc3ccccc3cc2OC)c1	6.0	2.7	-1.6	0.5	15.3*	6.1	-3.0
FC(F)(F)c1cc(-c2ccco2)nc(-n2cnc3ccccc32)n1	0.9	0.1	3.3	-6.0	0.2	·	·
COc1cccc(/C=C2\CC3(OC(=O)C(C)(C)C)CCCN2C3)c1 (configuration not stated)	0.0	1.1	-3.9	·	-4.7	·	·
CSCCCNC(=O)c1cn(C(C)c2ccccc2)nn1 (configuration not stated)	-8.6	-2.3	1.0	·	-1.5	·	·
CCOc1ccc(-n2c(SCC(=O)Nc3ccc(S(=O)(=O)Nc4nccs4)cc3)nnc2-c2ccccc2)cc1	7.6	4.9	2.9	·	6.2	·	·
CCC(C)[C@H](NC(=O)NCc1ccc(Cl)cc1)C(=O)OC (some centres not stated)	2.5	-1.3	3.8	0.5	17.1*	-3.3	-7.6
CC(=O)Nc1ccc(C(=O)CSc2nnc(-c3ccc(O)cc3)n2CC2CCCO2)cc1 (configuration not stated)	-5.6	-3.1	5.6	15.1	-1.9	·	·
Cc1ccc(Cl)cc1NC(=O)COC(=O)Cn1cnc2c1c(=O)n(C)c(=O)n2C	-1.5	-3.5	0.7	5.8	17.0*	10.1	4.8
Cc1ccc(S(=O)(=O)c2nc(-c3ccccc3)oc2NCc2cccnc2)cc1	7.0	0.4	-3.8	-3.0	-8.3	·	·
Cc1ccccc1NC(=S)NCc1ccc2c(c1)cc(C)n2C	-11.1	-4.8	8.8	-5.1	20.0*	3.3	-5.3
COc1ccc(CCC(=O)Nc2cc(Cl)ccc2OC)cc1	-0.9	-1.9	-7.3	-1.0	4.4	·	·
O[C@H](COc1ccc(F)cc1)CN1CCC(C(O)(c2ccccc2)c2ccccc2)CC1	6.0	2.8	-2.3	·	1.1	·	·
CC(=O)N1N=C(c2ccncc2)OC12CCCCCC2	-263.0	-74.7	5.8	2.9	15.7*	10.3	6.9
COc1ccccc1NS(=O)(=O)c1cccc(C(=O)N2CCN(C(=O)c3ccco3)CC2)c1	-9.1	-5.8	5.5	-2.5	16.5*	0.1	1.2
O=C(CSc1nnc(-c2ccccc2)n1-c1ccc(Cl)cc1)c1ccc(F)cc1	-44.1	-11.0	-6.1	·	-6.0	·	·
Cc1cc2cc(CNC(=O)c3ccc(S(=O)(=O)N4CCCC4)cc3)ccc2n1C	-3.4	-2.8	-4.0	16.3	60.2*	-4.6	4.9
CC(=O)NC(Cc1ccccc1)C(=O)N1CCN(C(=O)c2cccs2)CC1 (configuration not stated)	4.5	5.5	1.1	1.9	17.0*	-8.8	-8.5
COc1ccc(C(=O)N/C=C/n2cnc3cc(C(F)(F)F)ccc32)cc1	-3.3	-2.7	10.8	-1.2	15.5*	3.4	-0.1
Cc1cn([C@H]2C[C@H](O)[C@@H](/C=C/C(=O)NCCC(C)C)O2)c(=O)[nH]c1=O	2.9	-0.9	-6.5	1.8	15.4*	-8.7	-10.7
SMILES	ADAM10 inh	ADAM17 inh	Tn7 DDE FP	MT1-MMP act inh	Tn6 DDE FP	Tn6 DDE ctr	Tn6 DDE conf
N=c1c[n+](N2CCOCC2)[n-]o1	-4.4	-3.0	1.1	1.3	19.4*	-7.6	-18.6
Cc1cccnc1C(NC(=O)C1CCN(CCOc2ccc(Cl)cc2Cl)CC1)c1ccc(Cl)cc1 (configuration not stated)	-4.4	-2.5	-1.1	-9.6	15.8*	6.6	-0.1
O=C(NNC(=S)Nc1ccc(Cl)cc1Cl)c1cccnc1	2.5	-2.2	4.1	-1.8	10.9	·	·
COc1cc(C(=O)NCC(=O)N/N=C/c2ccco2)cc(OC)c1OC	2.1	-5.1	6.0	0.9	26.8*	-5.9	-12.9
CCCC(=O)Nc1cc(OC)c(NC(=S)Nc2cccc(C)c2)cc1OC	-9.0	-2.8	-3.4	0.0	26.5*	-2.6	-18.2
O=C(c1cc2ccccc2o1)N1CCCC1	-5.7	-2.3	2.4	-0.4	16.6*	1.8	3.5
CCOc1cc(CNCCCN2CCOCC2)ccc1OCC(=O)Nc1cccc2ccccc12	4.4	-4.4	9.7	6.1	18.1*	-3.8	-4.8
NC(=O)C1CCN(C(=O)C2CCC(=O)N(Cc3ccc(Cl)cc3)C2)CC1 (configuration not stated)	-10.5	-3.1	0.6	-0.7	6.4	·	·
CCCNC(=O)Nc1ccsc1C(=O)OC	-5.3	1.1	4.7	0.7	15.3*	3.6	1.8
CCC(=O)Nc1ccc(NC(=O)CSc2nnc(-c3ccc(O)cc3)n2CC2CCCO2)cc1 (configuration not stated)	9.1	-3.3	1.1	-1.0	19.9*	1.1	1.0
CC(C1CC1)N(Cc1ccccc1)C(=O)NC(=O)c1cccc(F)c1 (configuration not stated)	4.2	-2.5	-0.8	0.0	-0.3	·	·
NS(=O)(=O)c1ccc(NC(=O)Cc2cccs2)cc1	-7.1	1.6	-7.7	-0.9	-0.8	·	·
Cc1ccccc1CN1CCCCC(NC(=O)c2ccccc2)C1=O (configuration not stated)	-3.8	-5.0	9.2	·	-4.4	·	·
CCC[C@H]1[C@@H](NC(=O)c2ccc(OC)cc2)CC[C@@]23CCCN2C(=O)CCC[C@@H]13	2.3	-1.8	-2.4	·	1.7	·	·
